{"source": "ChEMBL document CHEMBL5303300", "about": "“EUbOPEN Chemogenomics Library - Multiplex” (2023)", "key": {"U2OS": {"tested_on": "U2OS", "assay": "Multiplex assay against U2OS", "assay_type": "toxicity, cell-based", "settings": "human, number of replicates 2", "procedure,_shortened": "(§1)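 Cells were classed with CellPathfinder machine-learning gating, first as Hoechst high-intensity objects or normal cells, then (normal cells) as healthy, pyknosed or fragmented nuclei, and finally (pyknosed cells) as mitotic or apoptotic. Staining of live cells at seeding used Hoechst33342, BioTracker Green Microtubule Cytoskeleton Dye, MitoTracker Red and Annexin V Alexa Fluor 680, with imaging on a CQ1 microscope at 37°C and 5% CO2 after compound addition. Tubulin, mitochondrial-mass and membrane-permeability phenotypes are per cents of healthy-nucleus cells.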"}, "Fibroblast": {"tested_on": "Fibroblast", "assay": "Multiplex assay against human fibroblast", "assay_type": "toxicity, cell-based", "settings": "number of replicates 2", "procedure,_shortened": "as §1"}, "[1]": {"settings": "12 h, 1 µM, compound concentration 1 uM"}, "[2]": {"settings": "12 h, 10 µM, compound concentration 10 uM"}, "[3]": {"settings": "24 h, 1 µM, compound concentration 1 uM"}, "[4]": {"settings": "24 h, 10 µM, compound concentration 10 uM"}, "[5]": {"settings": "48 h, 1 µM, compound concentration 1 uM"}, "[6]": {"settings": "48 h, 10 µM, compound concentration 10 uM"}}, "note": "Several values for one entry are separate records, joined by “and”; a condition that tells them apart may be missing. Equal entries are not always repeated.", "data": [{"compound": "COc1cc(N2CCN(C)CC2)ccc1Nc1ncc2c(n1)N(C)c1ccccc1C(=O)N2CC(F)(F)F", "values": [{"measurement": "Population Apoptotic (%)", "setting": "U2OS; [1]", "value": "80% and 51%"}, {"measurement": "Population Fragmented Nuclei (%)", "setting": "U2OS; [1]", "value": "11% and 4%"}, {"measurement": "Population Healthy Nuclei (%)", "setting": "U2OS; [1]", "value": "76% and 82%"}, {"measurement": "Population Hoechst High Intensity Objects (%)", "setting": "U2OS; [1]", "value": 0, "unit": "%"}, {"measurement": "Population Membrane Permeable-Phenotype (%)", "setting": "U2OS; [1]", "value": 3, "unit": "%"}, {"measurement": "Population Mitotic Cells (%)", "setting": "U2OS; [1]", "value": "20% and 48%"}, {"measurement": "Population Normal (%)", "setting": "U2OS; [1]", "value": "100% and 99%"}, {"measurement": "Population Pyknosed Nuclei (%)", "setting": "U2OS; [1]", "value": "11% and 12%"}, {"measurement": "Population Tubulin-Different-Phenotype (%)", "setting": "U2OS; [1]", "value": "21% and 22%"}, {"measurement": "Population Apoptotic (%)", "setting": "U2OS; [2]", "value": "64% and 53%"}, {"measurement": "Population Healthy Nuclei (%)", "setting": "U2OS; [2]", "value": "45% and 78%"}, {"measurement": "Population Hoechst High Intensity Objects (%)", "setting": "U2OS; [2]", "value": 0, "unit": "%"}, {"measurement": "Population Membrane Permeable-Phenotype (%)", "setting": "U2OS; [2]", "value": "17% and 28%"}, {"measurement": "Population Mitochondria Different-Phenotype (%)", "setting": "U2OS; [2]", "value": "58% and 54%"}, {"measurement": "Population Mitotic Cells (%)", "setting": "U2OS; [2]", "value": "35% and 46%"}, {"measurement": "Population Normal (%)", "setting": "U2OS; [2]", "value": 100, "unit": "%"}, {"measurement": "Population Pyknosed Nuclei (%)", "setting": "U2OS; [2]", "value": "37% and 19%"}, {"measurement": "Population Tubulin-Different-Phenotype (%)", "setting": "U2OS; [2]", "value": "88% and 85%"}, {"measurement": "Population Apoptotic (%)", "setting": "U2OS; [3]", "value": "66% and 68%"}, {"measurement": "Population Healthy Nuclei (%)", "setting": "U2OS; [3]", "value": "69% and 83%"}, {"measurement": "Population Hoechst High Intensity Objects (%)", "setting": "U2OS; [3]", "value": 0, "unit": "%"}, {"measurement": "Population Membrane Permeable-Phenotype (%)", "setting": "U2OS; [3]", "value": "3% and 1%"}, {"measurement": "Population Mitochondria Different-Phenotype (%)", "setting": "U2OS; [3]", "value": "18% and 19%"}, {"measurement": "Population Mitotic Cells (%)", "setting": "U2OS; [3]", "value": "33% and 31%"}, {"measurement": "Population Normal (%)", "setting": "U2OS; [3]", "value": "100% and 99%"}, {"measurement": "Population Pyknosed Nuclei (%)", "setting": "U2OS; [3]", "value": "15% and 13%"}, {"measurement": "Population Tubulin-Different-Phenotype (%)", "setting": "U2OS; [3]", "value": "11% and 30%"}, {"measurement": "Population Apoptotic (%)", "setting": "U2OS; [4]", "value": 73, "unit": "%"}, {"measurement": "Population Fragmented Nuclei (%)", "setting": "U2OS; [4]", "value": "15% and 6%"}, {"measurement": "Population Healthy Nuclei (%)", "setting": "U2OS; [4]", "value": "39% and 55%"}, {"measurement": "Population Hoechst High Intensity Objects (%)", "setting": "U2OS; [4]", "value": 0, "unit": "%"}, {"measurement": "Population Membrane Permeable-Phenotype (%)", "setting": "U2OS; [4]", "value": "30% and 44%"}, {"measurement": "Population Mitochondria Different-Phenotype (%)", "setting": "U2OS; [4]", "value": "69% and 73%"}, {"measurement": "Population Mitotic Cells (%)", "setting": "U2OS; [4]", "value": 26, "unit": "%"}, {"measurement": "Population Normal (%)", "setting": "U2OS; [4]", "value": 100, "unit": "%"}, {"measurement": "Population Pyknosed Nuclei (%)", "setting": "U2OS; [4]", "value": "45% and 37%"}, {"measurement": "Population Tubulin-Different-Phenotype (%)", "setting": "U2OS; [4]", "value": "92% and 95%"}, {"measurement": "Population Apoptotic (%)", "setting": "U2OS; [5]", "value": "66% and 72%"}, {"measurement": "Population Healthy Nuclei (%)", "setting": "U2OS; [5]", "value": "62% and 84%"}, {"measurement": "Population Hoechst High Intensity Objects (%)", "setting": "U2OS; [5]", "value": 0, "unit": "%"}, {"measurement": "Population Membrane Permeable-Phenotype (%)", "setting": "U2OS; [5]", "value": "2% and 3%"}, {"measurement": "Population Mitochondria Different-Phenotype (%)", "setting": "U2OS; [5]", "value": "2% and 11%"}, {"measurement": "Population Mitotic Cells (%)", "setting": "U2OS; [5]", "value": "33% and 27%"}, {"measurement": "Population Normal (%)", "setting": "U2OS; [5]", "value": "100% and 99%"}, {"measurement": "Population Pyknosed Nuclei (%)", "setting": "U2OS; [5]", "value": "22% and 12%"}, {"measurement": "Population Tubulin-Different-Phenotype (%)", "setting": "U2OS; [5]", "value": "29% and 37%"}, {"measurement": "Population Apoptotic (%)", "setting": "U2OS; [6]", "value": "83% and 86%"}, {"measurement": "Population Fragmented Nuclei (%)", "setting": "U2OS; [6]", "value": "26% and 11%"}, {"measurement": "Population Hoechst High Intensity Objects (%)", "setting": "U2OS; [6]", "value": "2% and 0%"}, {"measurement": "Population Membrane Permeable-Phenotype (%)", "setting": "U2OS; [6]", "value": "85% and 66%"}, {"measurement": "Population Mitochondria Different-Phenotype (%)", "setting": "U2OS; [6]", "value": "71% and 74%"}, {"measurement": "Population Mitotic Cells (%)", "setting": "U2OS; [6]", "value": "16% and 13%"}, {"measurement": "Population Normal (%)", "setting": "U2OS; [6]", "value": "97% and 99%"}, {"measurement": "Population Pyknosed Nuclei (%)", "setting": "U2OS; [6]", "value": "57% and 34%"}, {"measurement": "Population Tubulin-Different-Phenotype (%)", "setting": "U2OS; [6]", "value": "100% and 94%"}, {"measurement": "Population Apoptotic (%)", "setting": "Fibroblast; [1]", "value": "50% and 44%"}, {"measurement": "Population Fragmented Nuclei (%)", "setting": "Fibroblast; [1]", "value": "14% and 10%"}, {"measurement": "Population Healthy Nuclei (%)", "setting": "Fibroblast; [1]", "value": "74% and 76%"}, {"measurement": "Population Hoechst High Intensity Objects (%)", "setting": "Fibroblast; [1]", "value": 0, "unit": "%"}, {"measurement": "Population Membrane Permeable-Phenotype (%)", "setting": "Fibroblast; [1]", "value": "1% and 2%"}, {"measurement": "Population Mitochondria Different-Phenotype (%)", "setting": "Fibroblast; [1]", "value": 1, "unit": "%"}, {"measurement": "Population Mitotic Cells (%)", "setting": "Fibroblast; [1]", "value": "50% and 55%"}, {"measurement": "Population Normal (%)", "setting": "Fibroblast; [1]", "value": 100, "unit": "%"}, {"measurement": "Population Pyknosed Nuclei (%)", "setting": "Fibroblast; [1]", "value": "10% and 13%"}, {"measurement": "Population Tubulin-Different-Phenotype (%)", "setting": "Fibroblast; [1]", "value": "32% and 20%"}, {"measurement": "Total Cell Count", "setting": "Fibroblast; [1]", "value": "214 and 269"}, {"measurement": "Population Apoptotic (%)", "setting": "Fibroblast; [2]", "value": "27% and 35%"}, {"measurement": "Population Fragmented Nuclei (%)", "setting": "Fibroblast; [2]", "value": "45% and 17%"}, {"measurement": "Population Healthy Nuclei (%)", "setting": "Fibroblast; [2]", "value": "40% and 66%"}, {"measurement": "Population Hoechst High Intensity Objects (%)", "setting": "Fibroblast; [2]", "value": "4% and 0%"}, {"measurement": "Population Membrane Permeable-Phenotype (%)", "setting": "Fibroblast; [2]", "value": "1% and 3%"}, {"measurement": "Population Mitochondria Different-Phenotype (%)", "setting": "Fibroblast; [2]", "value": "7% and 11%"}, {"measurement": "Population Mitotic Cells (%)", "setting": "Fibroblast; [2]", "value": "72% and 64%"}, {"measurement": "Population Normal (%)", "setting": "Fibroblast; [2]", "value": "95% and 100%"}, {"measurement": "Population Pyknosed Nuclei (%)", "setting": "Fibroblast; [2]", "value": "14% and 16%"}, {"measurement": "Population Tubulin-Different-Phenotype (%)", "setting": "Fibroblast; [2]", "value": "57% and 67%"}, {"measurement": "Total Cell Count", "setting": "Fibroblast; [2]", "value": "330 and 243"}, {"measurement": "Population Apoptotic (%)", "setting": "Fibroblast; [3]", "value": "75% and 29%"}, {"measurement": "Population Fragmented Nuclei (%)", "setting": "Fibroblast; [3]", "value": "17% and 18%"}, {"measurement": "Population Healthy Nuclei (%)", "setting": "Fibroblast; [3]", "value": "77% and 73%"}, {"measurement": "Population Hoechst High Intensity Objects (%)", "setting": "Fibroblast; [3]", "value": 0, "unit": "%"}, {"measurement": "Population Membrane Permeable-Phenotype (%)", "setting": "Fibroblast; [3]", "value": 1, "unit": "%"}, {"measurement": "Population Mitochondria Different-Phenotype (%)", "setting": "Fibroblast; [3]", "value": "1% and 3%"}, {"measurement": "Population Mitotic Cells (%)", "setting": "Fibroblast; [3]", "value": "25% and 70%"}, {"measurement": "Population Normal (%)", "setting": "Fibroblast; [3]", "value": "99% and 100%"}, {"measurement": "Population Pyknosed Nuclei (%)", "setting": "Fibroblast; [3]", "value": "5% and 8%"}, {"measurement": "Population Tubulin-Different-Phenotype (%)", "setting": "Fibroblast; [3]", "value": "33% and 18%"}, {"measurement": "Total Cell Count", "setting": "Fibroblast; [3]", "value": "241 and 300"}, {"measurement": "Population Apoptotic (%)", "setting": "Fibroblast; [4]", "value": "62% and 44%"}, {"measurement": "Population Fragmented Nuclei (%)", "setting": "Fibroblast; [4]", "value": "41% and 15%"}, {"measurement": "Population Healthy Nuclei (%)", "setting": "Fibroblast; [4]", "value": "47% and 69%"}, {"measurement": "Population Hoechst High Intensity Objects (%)", "setting": "Fibroblast; [4]", "value": "5% and 0%"}, {"measurement": "Population Membrane Permeable-Phenotype (%)", "setting": "Fibroblast; [4]", "value": 2, "unit": "%"}]}]}
